Experimental findings from ChEMBL document CHEMBL1146690, “Design and synthesis of aminopropyl tetrahydroindole-based indolin-2-ones as selective and potent inhibitors of Src and Yes tyrosine kinase” (Bioorg Med Chem Lett, 2004) are described below.

Each structure is given as a SMILES string. Where only a bound is given, the exact number is not on record here.

Tyrosine-protein kinase Lck, sequence (P06239 whole entry): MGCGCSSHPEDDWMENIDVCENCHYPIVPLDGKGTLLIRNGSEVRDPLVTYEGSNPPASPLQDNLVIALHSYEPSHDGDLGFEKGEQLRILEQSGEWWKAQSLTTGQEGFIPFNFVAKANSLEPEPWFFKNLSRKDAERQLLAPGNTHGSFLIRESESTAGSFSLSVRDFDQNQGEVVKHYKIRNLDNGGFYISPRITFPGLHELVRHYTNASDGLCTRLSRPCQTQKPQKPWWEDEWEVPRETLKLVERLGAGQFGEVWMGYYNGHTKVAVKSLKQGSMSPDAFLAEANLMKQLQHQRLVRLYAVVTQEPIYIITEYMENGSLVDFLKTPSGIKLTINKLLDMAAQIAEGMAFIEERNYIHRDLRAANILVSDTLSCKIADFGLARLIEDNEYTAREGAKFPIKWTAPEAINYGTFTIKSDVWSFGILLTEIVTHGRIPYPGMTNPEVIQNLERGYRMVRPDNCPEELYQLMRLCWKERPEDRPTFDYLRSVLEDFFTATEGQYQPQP
Proto-oncogene tyrosine-protein kinase Src, sequence (P12931 2-536 limits assumed): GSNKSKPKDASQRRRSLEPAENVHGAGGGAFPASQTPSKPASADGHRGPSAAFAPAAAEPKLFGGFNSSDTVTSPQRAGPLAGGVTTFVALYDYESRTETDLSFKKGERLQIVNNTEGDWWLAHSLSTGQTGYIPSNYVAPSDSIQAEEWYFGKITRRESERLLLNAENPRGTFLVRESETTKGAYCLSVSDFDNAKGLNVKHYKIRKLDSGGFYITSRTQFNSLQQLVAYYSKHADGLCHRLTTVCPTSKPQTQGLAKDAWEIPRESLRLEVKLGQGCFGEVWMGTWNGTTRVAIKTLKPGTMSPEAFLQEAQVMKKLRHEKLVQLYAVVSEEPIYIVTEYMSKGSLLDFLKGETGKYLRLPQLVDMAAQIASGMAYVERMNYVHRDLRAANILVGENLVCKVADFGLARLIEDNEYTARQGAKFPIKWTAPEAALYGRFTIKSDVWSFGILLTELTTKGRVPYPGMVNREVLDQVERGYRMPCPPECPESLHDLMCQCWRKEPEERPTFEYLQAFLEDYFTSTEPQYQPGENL
Platelet-derived growth factor receptor beta, sequence (P09619 whole entry): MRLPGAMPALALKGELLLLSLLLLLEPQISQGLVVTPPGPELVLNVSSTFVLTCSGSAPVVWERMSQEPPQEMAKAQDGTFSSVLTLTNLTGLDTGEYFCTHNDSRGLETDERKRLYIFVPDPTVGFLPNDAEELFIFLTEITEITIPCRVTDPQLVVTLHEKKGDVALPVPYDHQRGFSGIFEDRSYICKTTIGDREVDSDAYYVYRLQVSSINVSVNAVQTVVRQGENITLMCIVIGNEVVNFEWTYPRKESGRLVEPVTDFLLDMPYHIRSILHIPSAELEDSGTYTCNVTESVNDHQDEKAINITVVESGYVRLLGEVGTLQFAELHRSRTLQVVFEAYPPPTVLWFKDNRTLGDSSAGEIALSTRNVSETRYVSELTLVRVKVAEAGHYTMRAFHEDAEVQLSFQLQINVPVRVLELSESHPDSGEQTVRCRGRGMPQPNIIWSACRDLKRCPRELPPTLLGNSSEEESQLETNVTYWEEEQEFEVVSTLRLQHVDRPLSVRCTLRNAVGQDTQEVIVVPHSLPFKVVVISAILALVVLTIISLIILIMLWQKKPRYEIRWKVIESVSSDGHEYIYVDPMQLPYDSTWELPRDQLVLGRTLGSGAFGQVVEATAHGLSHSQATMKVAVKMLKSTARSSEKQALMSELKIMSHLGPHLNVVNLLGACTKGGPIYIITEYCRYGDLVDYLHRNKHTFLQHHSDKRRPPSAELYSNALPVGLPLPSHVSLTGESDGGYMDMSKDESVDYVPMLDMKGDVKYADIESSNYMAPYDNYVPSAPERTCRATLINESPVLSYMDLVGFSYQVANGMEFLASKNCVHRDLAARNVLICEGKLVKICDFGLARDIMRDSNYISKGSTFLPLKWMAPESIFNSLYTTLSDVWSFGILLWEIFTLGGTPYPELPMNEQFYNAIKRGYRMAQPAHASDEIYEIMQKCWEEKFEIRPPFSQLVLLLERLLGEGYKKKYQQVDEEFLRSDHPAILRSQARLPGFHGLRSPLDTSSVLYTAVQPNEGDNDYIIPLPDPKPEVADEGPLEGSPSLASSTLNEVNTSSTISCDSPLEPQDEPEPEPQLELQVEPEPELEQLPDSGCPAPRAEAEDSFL

The target of one experiment is Platelet-derived growth factor receptor beta (Homo sapiens, UniProt P09619). Kind of experiment: Inhibitory activity against PDGFRbeta tyrosine kinase. Put shortly:
(§1)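 Enzymatic kinase inhibition run by previously reported methods. Each IC50 came from at least two separate tests with deviation under 20%, and the mean is reported.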
For orientation: IC50 means the concentration that inhibits the measured activity by half. Regarding `CCS(=O)(=O)c1ccc2c(c1)/C(=C/c1[nH]c3c(c1CCC(N)=O)CCCC3)C(=O)N2`, it took 5.1 µM to reach half-maximal inhibition (IC50).
On the same count and under the same terms, as for `CNS(=O)(=O)c1ccc2c(c1)/C(=C/c1[nH]c3c(c1CCCN1CCC(O)CC1)CCCC3)C(=O)N2`, the figure is 4.7 µM; as for `CCOC(=O)CN1CCN(CCCc2c(/C=C3\C(=O)Nc4ccc(S(=O)(=O)NC)cc43)[nH]c3c2CCCC3)CC1`, more than 20 µM.

A further experiment concerns the target Tyrosine-protein kinase Lck (Homo sapiens, UniProt P06239). As to the kind of experiment: Inhibitory activity against Lck tyrosine kinase.
`CCS(=O)(=O)c1ccc2c(c1)/C(=C/c1[nH]c3c(c1CN1CCOCC1)CCCC3)C(=O)N2` registered an IC50 of 800 nM.
The same measure, in the same setting: with `CNS(=O)(=O)c1ccc2c(c1)/C(=C/c1[nH]c3c(c1CN1CCOCC1)CCCC3)C(=O)N2` the figure was 80 nM; with `CNS(=O)(=O)c1ccc2c(c1)/C(=C/c1[nH]c3c(c1CCCN1CCC(O)CC1)CCCC3)C(=O)N2`, 300 nM; with `CCOC(=O)CN1CCN(CCCc2c(/C=C3\C(=O)Nc4ccc(S(=O)(=O)NC)cc43)[nH]c3c2CCCC3)CC1`, 600 nM.

Another experiment deals with Vascular endothelial growth factor receptor 2 (Homo sapiens, UniProt P35968). Kind of experiment: Inhibitory activity against Vascular endothelial growth factor receptor 2.
Vascular endothelial growth factor receptor 2, sequence (P35968 whole entry): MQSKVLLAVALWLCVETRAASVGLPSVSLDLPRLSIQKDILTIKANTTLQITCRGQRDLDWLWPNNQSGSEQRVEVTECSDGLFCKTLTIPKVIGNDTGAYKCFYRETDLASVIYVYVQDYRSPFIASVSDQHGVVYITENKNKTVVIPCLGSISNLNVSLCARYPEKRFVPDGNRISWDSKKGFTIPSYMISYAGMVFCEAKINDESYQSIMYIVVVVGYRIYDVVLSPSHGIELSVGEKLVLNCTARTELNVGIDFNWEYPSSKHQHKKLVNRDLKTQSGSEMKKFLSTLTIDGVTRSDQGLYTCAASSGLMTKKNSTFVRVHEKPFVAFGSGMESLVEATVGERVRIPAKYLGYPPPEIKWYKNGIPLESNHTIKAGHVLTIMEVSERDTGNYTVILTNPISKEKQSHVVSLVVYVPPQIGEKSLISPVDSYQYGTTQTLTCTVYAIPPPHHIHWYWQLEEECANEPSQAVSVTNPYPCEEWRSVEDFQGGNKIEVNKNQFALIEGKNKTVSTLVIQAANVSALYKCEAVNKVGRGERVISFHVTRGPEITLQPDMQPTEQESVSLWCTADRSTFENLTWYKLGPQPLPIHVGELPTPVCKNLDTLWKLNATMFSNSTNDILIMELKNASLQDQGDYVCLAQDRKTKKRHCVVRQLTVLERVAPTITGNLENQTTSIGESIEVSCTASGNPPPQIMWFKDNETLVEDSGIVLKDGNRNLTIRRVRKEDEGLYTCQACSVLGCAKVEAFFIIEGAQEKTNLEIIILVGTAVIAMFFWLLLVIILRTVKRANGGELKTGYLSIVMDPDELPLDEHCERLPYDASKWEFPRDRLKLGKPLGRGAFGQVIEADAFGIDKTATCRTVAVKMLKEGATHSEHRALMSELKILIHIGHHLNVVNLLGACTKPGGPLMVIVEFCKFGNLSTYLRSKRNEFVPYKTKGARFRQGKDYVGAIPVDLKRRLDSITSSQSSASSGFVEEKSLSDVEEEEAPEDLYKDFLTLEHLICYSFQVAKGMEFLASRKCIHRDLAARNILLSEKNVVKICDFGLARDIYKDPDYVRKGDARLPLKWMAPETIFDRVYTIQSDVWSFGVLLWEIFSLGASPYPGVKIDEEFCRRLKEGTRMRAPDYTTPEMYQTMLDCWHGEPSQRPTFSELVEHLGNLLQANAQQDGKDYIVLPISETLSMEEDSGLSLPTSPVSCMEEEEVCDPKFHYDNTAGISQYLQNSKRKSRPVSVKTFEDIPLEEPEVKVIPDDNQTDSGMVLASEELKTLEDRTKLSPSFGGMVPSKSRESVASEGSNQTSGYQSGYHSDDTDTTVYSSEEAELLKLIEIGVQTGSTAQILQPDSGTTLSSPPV
For the compound `CCS(=O)(=O)c1ccc2c(c1)/C(=C/c1[nH]c3c(c1CN1CCOCC1)CCCC3)C(=O)N2`, the half-inhibitory concentration (IC50) is 100 nM.
The same measure, in the same setting: as for `CNS(=O)(=O)c1ccc2c(c1)/C(=C/c1[nH]c3c(c1CN1CCOCC1)CCCC3)C(=O)N2`, the figure is 60 nM.
Consider `CCS(=O)(=O)c1ccc2c(c1)/C(=C/c1[nH]c3c(c1CCC(N)=O)CCCC3)C(=O)N2`, for which the IC50 is 300 nM.
On the same count and under the same terms, with `CNS(=O)(=O)c1ccc2c(c1)/C(=C/c1[nH]c3c(c1CCCN1CCC(O)CC1)CCCC3)C(=O)N2` the figure was 7100 nM; with `CCOC(=O)CN1CCN(CCCc2c(/C=C3\C(=O)Nc4ccc(S(=O)(=O)NC)cc43)[nH]c3c2CCCC3)CC1`, 500 nM.

A further experiment has as its target Proto-oncogene tyrosine-protein kinase Src (Homo sapiens, UniProt P12931). As to the kind of experiment: Inhibitory activity against Src protein tyrosine kinase. Put shortly:
as §1
Take `CN(C)CCCc1c(/C=C2\C(=O)Nc3ccc(C(=O)O)cc32)[nH]c2c1CCCC2`: the IC50 amounted to 700 nM.
Compound `CCS(=O)(=O)c1ccc2c(c1)/C(=C/c1[nH]c3c(c1CCC(=O)O)CCCC3)C(=O)N2` had a half-inhibitory concentration (IC50) of 400 nM.
Same read-out and setting: with `CN(C)CCCc1c(/C=C2\C(=O)Nc3ccc(S(=O)(=O)Nc4ccccc4Cl)cc32)[nH]c2c1CCCC2` the figure was 300 nM.
`COc1ccc2c(c1)/C(=C/c1[nH]c3c(c1CCCN(C)C)CCCC3)C(=O)N2` registered an IC50 of 1000 nM.
Compound `CNS(=O)(=O)c1ccc2c(c1)/C(=C/c1[nH]c3c(c1CCCN1CCN(C(=O)CO)CC1)CCCC3)C(=O)N2` returned an IC50 of 400 nM.
Still for that read-out and setting: as for `CCS(=O)(=O)c1ccc2c(c1)/C(=C/c1[nH]c3c(c1CCCN1CCN(C(C)=O)CC1)CCCC3)C(=O)N2`, the figure is 400 nM.
Compound `CCS(=O)(=O)c1ccc2c(c1)/C(=C/c1[nH]c3c(c1CN1CCOCC1)CCCC3)C(=O)N2` registered an IC50 of 70 nM.
Still for that read-out and setting: as for `CNS(=O)(=O)c1ccc2c(c1)/C(=C/c1[nH]c3c(c1CN1CCOCC1)CCCC3)C(=O)N2`, the figure is 10 nM; as for `CCS(=O)(=O)c1ccc2c(c1)/C(=C/c1[nH]c3c(c1CCC(N)=O)CCCC3)C(=O)N2`, 40 nM; as for `CNS(=O)(=O)c1ccc2c(c1)/C(=C/c1[nH]c3c(c1CCCN1CCC(O)CC1)CCCC3)C(=O)N2`, 50 nM.
With `CCOC(=O)CN1CCN(CCCc2c(/C=C3\C(=O)Nc4ccc(S(=O)(=O)NC)cc43)[nH]c3c2CCCC3)CC1`, it took 70 nM to reach half-maximal inhibition (IC50).

For the next experiment, the target named is Tyrosine-protein kinase Fyn (Homo sapiens, UniProt P06241). As to the kind of experiment: Inhibitory activity against Fyn tyrosine kinase.
Tyrosine-protein kinase Fyn, sequence (P06241 whole entry): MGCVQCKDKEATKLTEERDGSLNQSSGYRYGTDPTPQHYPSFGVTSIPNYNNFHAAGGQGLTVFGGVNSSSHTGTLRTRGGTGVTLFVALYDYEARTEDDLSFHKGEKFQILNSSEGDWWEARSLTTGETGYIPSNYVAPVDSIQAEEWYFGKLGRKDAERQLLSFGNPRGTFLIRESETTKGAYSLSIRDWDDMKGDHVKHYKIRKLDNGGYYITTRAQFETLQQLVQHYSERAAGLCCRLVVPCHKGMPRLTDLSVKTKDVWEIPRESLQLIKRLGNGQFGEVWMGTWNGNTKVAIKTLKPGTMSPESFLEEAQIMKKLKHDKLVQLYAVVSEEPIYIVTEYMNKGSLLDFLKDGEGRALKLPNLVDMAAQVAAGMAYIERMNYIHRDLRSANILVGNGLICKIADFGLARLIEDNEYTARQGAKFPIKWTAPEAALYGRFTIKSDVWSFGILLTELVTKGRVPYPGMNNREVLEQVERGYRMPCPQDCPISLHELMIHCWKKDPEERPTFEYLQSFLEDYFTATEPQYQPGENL
Compound `CCS(=O)(=O)c1ccc2c(c1)/C(=C/c1[nH]c3c(c1CN1CCOCC1)CCCC3)C(=O)N2` displayed an IC50 of 1400 nM.
On the same count and under the same terms, as for `CNS(=O)(=O)c1ccc2c(c1)/C(=C/c1[nH]c3c(c1CN1CCOCC1)CCCC3)C(=O)N2`, the figure is 400 nM.
In turn, `CCS(=O)(=O)c1ccc2c(c1)/C(=C/c1[nH]c3c(c1CCC(N)=O)CCCC3)C(=O)N2` returned an IC50 of 200 nM.
Still for that read-out and setting: with `CNS(=O)(=O)c1ccc2c(c1)/C(=C/c1[nH]c3c(c1CCCN1CCC(O)CC1)CCCC3)C(=O)N2` the figure was 200 nM; with `CCOC(=O)CN1CCN(CCCc2c(/C=C3\C(=O)Nc4ccc(S(=O)(=O)NC)cc43)[nH]c3c2CCCC3)CC1`, 500 nM.

The target of a further experiment is Fibroblast growth factor receptor 1 (Homo sapiens, UniProt P11362). Kind of experiment: Inhibitory activity against Fibroblast growth factor receptor 1.
Fibroblast growth factor receptor 1, sequence (P11362 whole entry): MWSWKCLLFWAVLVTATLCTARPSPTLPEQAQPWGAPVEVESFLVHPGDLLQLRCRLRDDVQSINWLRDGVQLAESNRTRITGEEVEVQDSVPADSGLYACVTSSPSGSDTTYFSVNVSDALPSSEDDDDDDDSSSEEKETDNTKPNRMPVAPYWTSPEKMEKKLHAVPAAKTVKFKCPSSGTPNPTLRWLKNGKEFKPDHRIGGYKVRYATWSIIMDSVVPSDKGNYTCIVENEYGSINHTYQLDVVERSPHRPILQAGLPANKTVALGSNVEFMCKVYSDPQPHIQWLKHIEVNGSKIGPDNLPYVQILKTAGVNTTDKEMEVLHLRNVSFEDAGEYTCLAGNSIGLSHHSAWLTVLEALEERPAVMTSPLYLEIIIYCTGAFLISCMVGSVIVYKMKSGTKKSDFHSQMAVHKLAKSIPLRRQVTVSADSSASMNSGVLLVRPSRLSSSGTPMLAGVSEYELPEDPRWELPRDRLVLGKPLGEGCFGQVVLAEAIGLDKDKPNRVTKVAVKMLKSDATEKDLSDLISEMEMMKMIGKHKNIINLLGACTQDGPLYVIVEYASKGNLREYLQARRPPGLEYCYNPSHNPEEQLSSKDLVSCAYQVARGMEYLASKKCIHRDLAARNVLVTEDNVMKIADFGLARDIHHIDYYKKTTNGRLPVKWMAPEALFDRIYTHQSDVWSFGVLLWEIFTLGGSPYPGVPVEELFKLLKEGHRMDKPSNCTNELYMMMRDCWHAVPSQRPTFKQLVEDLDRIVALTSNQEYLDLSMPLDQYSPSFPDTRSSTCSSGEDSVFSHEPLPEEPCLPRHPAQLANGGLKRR
The compound `CCS(=O)(=O)c1ccc2c(c1)/C(=C/c1[nH]c3c(c1CN1CCOCC1)CCCC3)C(=O)N2` gave an IC50 of 400 nM.
The same measure, in the same setting: with `CNS(=O)(=O)c1ccc2c(c1)/C(=C/c1[nH]c3c(c1CN1CCOCC1)CCCC3)C(=O)N2` the figure was 200 nM; with `CCS(=O)(=O)c1ccc2c(c1)/C(=C/c1[nH]c3c(c1CCC(N)=O)CCCC3)C(=O)N2`, 80 nM; with `CNS(=O)(=O)c1ccc2c(c1)/C(=C/c1[nH]c3c(c1CCCN1CCC(O)CC1)CCCC3)C(=O)N2`, 3400 nM.
`CCOC(=O)CN1CCN(CCCc2c(/C=C3\C(=O)Nc4ccc(S(=O)(=O)NC)cc43)[nH]c3c2CCCC3)CC1` came in with an IC50 of 80 nM.
